Results reported in ChEMBL document CHEMBL1681711, “Discovery of a potent, orally bioavailable pyrimidine VLA-4 antagonist effective in a sheep asthma model” (Bioorg Med Chem Lett, 2011).
pIC50: −log10 of the molar value. Calls of active or inactive are those of the source. No cut-off for these calls is given here.

Key:
[1] = target: Integrin alpha-4/beta-1 (Homo sapiens, UniProt P05556+P13612); assay: Inhibition of integrin alpha4beta1-mediated Jurkat cell adhesion to VCAM-1 by FACS analysis; format: cell-based
Sequence of Integrin alpha-4/beta-1 (P05556 whole entry): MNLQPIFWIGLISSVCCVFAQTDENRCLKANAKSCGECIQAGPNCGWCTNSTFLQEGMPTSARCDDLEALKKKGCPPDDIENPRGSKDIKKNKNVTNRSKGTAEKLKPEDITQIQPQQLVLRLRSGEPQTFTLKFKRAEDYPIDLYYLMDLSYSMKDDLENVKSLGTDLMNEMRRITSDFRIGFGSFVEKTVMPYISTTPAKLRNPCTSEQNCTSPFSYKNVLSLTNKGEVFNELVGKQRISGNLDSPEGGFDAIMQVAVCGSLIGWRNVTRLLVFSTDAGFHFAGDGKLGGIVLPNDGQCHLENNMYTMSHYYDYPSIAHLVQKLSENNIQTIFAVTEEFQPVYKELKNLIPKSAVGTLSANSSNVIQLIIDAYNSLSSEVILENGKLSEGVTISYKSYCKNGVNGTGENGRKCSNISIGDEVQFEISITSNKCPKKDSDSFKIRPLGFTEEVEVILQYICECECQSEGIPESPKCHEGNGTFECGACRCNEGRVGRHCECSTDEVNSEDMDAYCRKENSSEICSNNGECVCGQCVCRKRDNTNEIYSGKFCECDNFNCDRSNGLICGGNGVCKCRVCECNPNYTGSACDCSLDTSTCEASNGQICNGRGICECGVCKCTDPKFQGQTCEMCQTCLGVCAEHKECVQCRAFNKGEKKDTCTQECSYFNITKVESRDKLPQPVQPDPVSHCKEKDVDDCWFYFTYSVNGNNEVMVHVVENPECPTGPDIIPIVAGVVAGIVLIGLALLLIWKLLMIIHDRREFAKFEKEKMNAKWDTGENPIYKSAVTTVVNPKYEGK
Sequence of Integrin alpha-4/beta-1 (P13612 whole entry): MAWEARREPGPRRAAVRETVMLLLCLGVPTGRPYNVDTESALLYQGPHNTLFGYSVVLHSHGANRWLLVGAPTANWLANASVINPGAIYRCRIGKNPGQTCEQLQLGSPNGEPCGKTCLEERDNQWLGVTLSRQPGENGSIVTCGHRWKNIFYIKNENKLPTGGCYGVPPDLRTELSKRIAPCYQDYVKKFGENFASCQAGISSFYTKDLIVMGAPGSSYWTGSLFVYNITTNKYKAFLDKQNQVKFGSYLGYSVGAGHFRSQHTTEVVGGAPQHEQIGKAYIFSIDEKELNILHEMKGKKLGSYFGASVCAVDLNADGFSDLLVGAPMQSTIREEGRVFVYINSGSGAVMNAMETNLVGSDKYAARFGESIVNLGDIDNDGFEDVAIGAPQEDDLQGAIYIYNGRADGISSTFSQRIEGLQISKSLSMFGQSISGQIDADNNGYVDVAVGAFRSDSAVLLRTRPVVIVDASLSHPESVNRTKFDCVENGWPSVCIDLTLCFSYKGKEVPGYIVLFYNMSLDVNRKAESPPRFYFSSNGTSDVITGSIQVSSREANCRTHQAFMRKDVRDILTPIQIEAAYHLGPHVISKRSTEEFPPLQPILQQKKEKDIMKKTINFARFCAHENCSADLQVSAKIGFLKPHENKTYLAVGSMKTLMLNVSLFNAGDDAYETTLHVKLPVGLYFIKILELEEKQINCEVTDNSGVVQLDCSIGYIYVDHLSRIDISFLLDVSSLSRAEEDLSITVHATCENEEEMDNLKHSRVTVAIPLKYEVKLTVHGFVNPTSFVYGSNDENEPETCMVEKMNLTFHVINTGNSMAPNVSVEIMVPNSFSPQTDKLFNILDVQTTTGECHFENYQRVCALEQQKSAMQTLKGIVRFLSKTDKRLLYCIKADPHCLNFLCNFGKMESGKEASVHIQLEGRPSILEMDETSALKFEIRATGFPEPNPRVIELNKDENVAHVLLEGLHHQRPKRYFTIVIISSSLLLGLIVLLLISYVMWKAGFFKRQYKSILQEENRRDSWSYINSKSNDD
Method in brief: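 α4β1-positive Jurkat cells were incubated with recombinant soluble VCAM-1, and binding of this ligand was measured by flow cytometry (FACS).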

[2] = Drug excretion in Sprague-Dawley rat bile at 10 mg/kg, po; format: ADME, organism-based; parameters: dose 10 mg/kg, route oral; conditions: read-out: Activity
[3] = test system: Ovis aries; assay: Antiasthamatic activity in po dosed sheep asthma model assessed as prevention of carbachol-induced early phase hyperresponsiveness; format: functional; conditions: read-out: MED
[4] = Oral bioavailability in Sprague-Dawley rat at 10 mg/kg; format: ADME, organism-based; conditions: in vivo
[5] = test system: Ovis aries; assay: Antiasthamatic activity in po dosed sheep asthma model assessed as prevention of carbachol-induced late phase hyperresponsiveness; format: functional; conditions: read-out: MED
[6] = Bioavailability in Sprague-Dawley rat at 10 mg/kg, iv and po; format: ADME, organism-based; conditions: in vivo
Method in brief: (§1)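 Male rats in each arm; the compound was given at 10 mg/kg both intravenously and orally, with parameters taken from these two arms.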

[7] = Bioavailability in Beagle dog at 3 mg/kg, iv and 10 mg/kg, po; format: ADME, organism-based, Canis lupus familiaris; conditions: in vivo
Method in brief: (§2)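 Male dogs in each arm; the intravenous arm used 3 mg/kg and the oral arm 10 mg/kg.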

[8] = test system: Rattus norvegicus; assay: Volume of distribution in Sprague-Dawley rat at 10 mg/kg, iv and po; format: ADME, organism-based; parameters: dose 10 mg/kg, route oral; conditions: in vivo; method in brief: as §1
[9] = Half life in cynomolgus monkey at 3 mg/kg, iv and 10 mg/kg, po; format: ADME, organism-based, Macaca fascicularis; conditions: in vivo
Method in brief: (§3)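 Male monkeys in each arm; the compound was given at 3 mg/kg intravenously and at 10 mg/kg orally.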

[10] = Bioavailability in cynomolgus monkey at 3 mg/kg, iv and 10 mg/kg, po; format: ADME, organism-based, Macaca fascicularis; conditions: in vivo; method in brief: as §3
[11] = Volume of distribution in Beagle dog at 3 mg/kg, iv and 10 mg/kg, po; format: ADME, organism-based, Canis lupus familiaris; conditions: in vivo; method in brief: as §2
[12] = test system: Ovis aries; assay: Antiasthamatic activity in sheep asthma model assessed as prevention of carbachol-induced hyperresponsiveness at 1 mg/kg, po; format: functional, organism-based; parameters: dose 1 mg/kg
[13] = Clearance in cynomolgus monkey at 3 mg/kg, iv and 10 mg/kg, po; format: ADME, organism-based, Macaca fascicularis; conditions: in vivo; method in brief: as §3
[14] = Volume of distribution in cynomolgus monkey at 3 mg/kg, iv and 10 mg/kg, po; format: ADME, organism-based, Macaca fascicularis; conditions: in vivo; method in brief: as §3
[15] = test system: Ovis aries; assay: Antiasthamatic activity in sheep asthma model assessed as prevention of carbachol-induced hyperresponsiveness at 0.3 mg/kg, po; format: functional, organism-based; parameters: dose 0.3 mg/kg
[16] = Half life in Beagle dog at 3 mg/kg, iv and 10 mg/kg, po; format: ADME, organism-based, Canis lupus familiaris; conditions: in vivo; method in brief: as §2
[17] = Half life in Sprague-Dawley rat at 10 mg/kg, iv and po; format: ADME, organism-based; parameters: dose 10 mg/kg, route oral; conditions: in vivo; method in brief: as §1
[18] = Clearance in Beagle dog at 3 mg/kg, iv and 10 mg/kg, po; format: ADME, organism-based, Canis lupus familiaris; conditions: in vivo; method in brief: as §2

Compound: Cc1noc(C)c1-c1cncnc1N[C@@H](Cc1ccc(OC(=O)N(C)C)cc1)C(=O)O
- pIC50 [1]: > 9.00

Compound: Cc1ccccc1-c1cncnc1N[C@@H](Cc1ccc(OC(=O)N(C)C)cc1)C(=O)O
- pIC50 [1]: 7.60

Compound: CN(C)C(=O)Oc1ccc(C[C@H](Nc2ncncc2-c2ccc[nH]2)C(=O)O)cc1
- pIC50 [1]: 7.12

Compound: CN(C)C(=O)Oc1ccc(C[C@H](Nc2ncnc3ccccc23)C(=O)O)cc1
- pIC50 [1]: 6.72

Compound: Cc1ccccc1-c1cnc(N(C)C2CC2)nc1N[C@@H](Cc1ccc(OC(=O)N(C)C)cc1)C(=O)O
- pIC50 [1]: 7.70

Compound: Cc1ccccc1-c1cnc(N(C)C2CCC2)nc1N[C@@H](Cc1ccc(OC(=O)N(C)C)cc1)C(=O)O
- pIC50 [1]: 8.00

Compound: CN(C)C(=O)Oc1ccc(C[C@H](Nc2ncncc2-c2cccs2)C(=O)O)cc1
- pIC50 [1]: 7.80

Compound: CCCN(CC)c1ncc(-c2ccccc2C)c(N[C@@H](Cc2ccc(OC(=O)N(C)C)cc2)C(=O)O)n1
- pIC50 [1]: 8.31

Compound: CN(C)C(=O)Oc1ccc(C[C@H](Nc2ncncc2-c2ccccc2F)C(=O)O)cc1
- pIC50 [1]: 7.74

Compound: Cc1ccccc1-c1cnc(N(C)C2CCN(C)CC2)nc1N[C@@H](Cc1ccc(OC(=O)N(C)C)cc1)C(=O)O
- pIC50 [1]: 7.17

Compound: Cc1ccccc1-c1cnc(N(C)c2ccc(Cl)cc2)nc1N[C@@H](Cc1ccc(OC(=O)N(C)C)cc1)C(=O)O
- pIC50 [1]: 6.97

Compound: Cc1ccccc1-c1cnc(N(C)CC(C)C)nc1N[C@@H](Cc1ccc(OC(=O)N(C)C)cc1)C(=O)O
- pIC50 [1]: 8.15

Compound: CN(C)C(=O)Oc1ccc(C[C@H](Nc2ncncc2-c2cccc(Cl)c2Cl)C(=O)O)cc1
- pIC50 [1]: 7.11

Compound: CCN(CC)c1ncc(-c2ccccc2C)c(N[C@@H](Cc2ccc(OC(=O)N(C)C)cc2)C(=O)O)n1
- pIC50 [1]: 8.24

Compound: CN(C)C(=O)Oc1ccc(C[C@H](Nc2ncncc2-c2cccnc2)C(=O)O)cc1
- pIC50 [1]: 6.89

Compound: Cc1ccccc1-c1cnc(N2CCCCC2)nc1N[C@@H](Cc1ccc(OC(=O)N(C)C)cc1)C(=O)O
- pIC50 [1]: 7.49

Compound: Cc1ccccc1-c1cnc(N(C)C2CCCCC2)nc1N[C@@H](Cc1ccc(OC(=O)N(C)C)cc1)C(=O)O
- pIC50 [1]: 7.70
- dose excreted [2]: < 3%
- minimal effective dose [3]: 10 mg/kg
- bioavailability [4]: 26%
- minimal effective dose [5]: 10 mg/kg

Compound: Cc1cc(C)c(-c2cncnc2N[C@@H](Cc2ccc(OC(=O)N(C)C)cc2)C(=O)O)c(C)c1
- pIC50 [1]: 7.00

Compound: CCN(C)c1ncc(-c2ccccc2C)c(N[C@@H](Cc2ccc(OC(=O)N(C)C)cc2)C(=O)O)n1
- pIC50 [1]: 8.28

Compound: Cc1ccccc1-c1cnc(N(C)C)nc1N[C@@H](Cc1ccc(OC(=O)N(C)C)cc1)C(=O)O
- pIC50 [1]: 7.54

Compound: CN(C)C(=O)Oc1ccc(C[C@H](Nc2ncncc2-c2ccccc2C(F)(F)F)C(=O)O)cc1
- pIC50 [1]: 7.05

Compound: COc1ccccc1-c1cncnc1N[C@@H](Cc1ccc(OC(=O)N(C)C)cc1)C(=O)O
- pIC50 [1]: 7.80

Compound: CN(C)C(=O)Oc1ccc(C[C@H](Nc2ncncc2-c2cccc([N+](=O)[O-])c2)C(=O)O)cc1
- pIC50 [1]: 6.74

Compound: CN(C)C(=O)Oc1ccc(C[C@H](Nc2ncncc2-c2ccncc2)C(=O)O)cc1
- pIC50 [1]: 7.07

Compound: CN(C)C(=O)Oc1ccc(C[C@H](Nc2nc(N(C)C3CCCCC3)nc3ccccc23)C(=O)O)cc1
- pIC50 [1]: 8.10

Compound: CN(C)C(=O)Oc1ccc(C[C@H](NC(=O)c2ccccc2)C(=O)O)cc1
- pIC50 [1]: 6.89

Compound: CCN(CC)c1ncc(-c2c(C)noc2C)c(N[C@@H](Cc2ccc(OC(=O)N(C)C)cc2)C(=O)O)n1
- bioavailability [6]: 19%
- bioavailability [7]: 59%
- Vd [8]: 0.346 L/kg
- half-life [9]: 1.1 h
- bioavailability [10]: 16%
- Vd [11]: 0.524 L/kg
- Activity [12]: Active
- clearance [13]: 13.5 mL/min/kg
- Vd [14]: 1.29 L/kg
- Activity [15]: inactive
- half-life [16]: 0.9 h
- half-life [17]: 1.4 h
- clearance [18]: 6.73 mL/min/kg

Compound: CN(C)C(=O)Oc1ccc(C[C@H](Nc2ncncc2-c2c(F)cccc2F)C(=O)O)cc1
- pIC50 [1]: 7.57

Compound: CN(C)C(=O)Oc1ccc(C[C@H](Nc2ncncc2-c2ccccc2)C(=O)O)cc1
- pIC50 [1]: 6.52

Compound: Cc1ccsc1-c1cncnc1N[C@@H](Cc1ccc(OC(=O)N(C)C)cc1)C(=O)O
- pIC50 [1]: 8.30
